Source: ChEMBL document CHEMBL4428050, “Design, Synthesis, and Biological Evaluation of Substituted Pyrimidines as Potential Phosphatidylinositol 3-Kinase (PI3K) Inhibitors” (J Med Chem, 2016)
The source made the active and inactive calls. The rule behind the calls is not given here.

Legend:
PANC-1 = experiment: Antiproliferative activity against human PANC1 cells after 72 hrs by CCK8 assay; type: functional, cell-based; details: Homo sapiens, PANC-1, 72 h
DU-145 = experiment: Antiproliferative activity against human DU145 cells after 72 hrs by CCK8 assay; type: functional, cell-based
Huh-7 = experiment: Antiproliferative activity against human HuH7 cells after 72 hrs by CCK8 assay; type: functional, cell-based; details: Huh-7, 72 h
SGC-7901 = experiment: Antiproliferative activity against human SGC7901 cells after 72 hrs by CCK8 assay; type: functional, cell-based; details: SGC-7901, 72 h
[1] = Inhibition of PI3K p110delta/p85 (unknown origin) using PIP2/ATP as substrate after 1 hr by kinase glo luminescent assay; parameters: species or system Homo sapiens
BGC-823 = experiment: Antiproliferative activity against human BGC823 cells after 72 hrs by CCK8 assay; type: functional, cell-based; details: Homo sapiens, BGC-823, 72 h
Bel-7402 = experiment: Antiproliferative activity against human Bel7402 cells after 72 hrs by CCK8 assay; type: functional, cell-based; details: Bel-7402, 72 h
MOLT-4 = experiment: Antiproliferative activity against human MOLT4 cells after 72 hrs by CCK8 assay; type: functional, cell-based; details: Homo sapiens, MOLT-4, 72 h
HeLa = experiment: Antiproliferative activity against human HeLa cells after 72 hrs by CCK8 assay; type: functional, cell-based; details: Homo sapiens, HeLa, 72 h
A-431 = experiment: Antiproliferative activity against human A431 cells after 72 hrs by CCK8 assay; type: functional, cell-based; details: Homo sapiens, A-431, 72 h
[2] = Inhibition of PI3K p110alpha/p85 (unknown origin) using PIP2/ATP as substrate after 1 hr by kinase glo luminescent assay; parameters: species or system Homo sapiens
Summary of the method: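 PI3K p110α activity read by Kinase-Glo Plus luminescence. IC50 is the mean of triplicate measurements.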

A549 = experiment: Antiproliferative activity against human A549 cells after 72 hrs by CCK8 assay; type: functional, cell-based; details: Homo sapiens, A549, 72 h
MCF7 = experiment: Antiproliferative activity against human MCF7 cells after 72 hrs by CCK8 assay; type: functional, cell-based; details: Homo sapiens, MCF7, 72 h
U-937 = experiment: Antiproliferative activity against human U937 cells after 72 hrs by CCK8 assay; type: functional, cell-based; details: Homo sapiens, U-937, 72 h
NCI-N87 = experiment: Antiproliferative activity against human NCI-N87 cells after 72 hrs by CCK8 assay; type: functional, cell-based; details: Homo sapiens, NCI-N87, 72 h
[3] = Inhibition of PI3K p110beta/p85 (unknown origin) using PIP2/ATP as substrate after 1 hr by kinase glo luminescent assay; parameters: species or system Homo sapiens
HT-1080 = experiment: Antiproliferative activity against human HT1080 cells after 72 hrs by CCK8 assay; type: functional, cell-based; details: HT-1080, 72 h
Homo sapiens [4] = organism: Homo sapiens; experiment: Inhibition of PI3K in human U937 cells assessed as suppression of AKT phosphorylation at S473 after 24 hrs by Western blot analysis; type: cell-based
K562 = experiment: Antiproliferative activity against human K562 cells after 72 hrs by CCK8 assay; type: functional, cell-based; details: Homo sapiens, K562, 72 h
MDA-MB-231 [5] = experiment: Antitumor activity against human MDA-MB-231 cells xenografted in nude mouse assessed as tumor size at 30 mg/kg, ig administered every 2 days for 19 days measured post last dose (reference value: 1065 +/- 142 mm'3); type: functional
Summary of the method: (§1)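 Nude mice carried MDA-MB-231 xenograft tumours and received vehicle or 30 mg/kg intragastrically every two days for 19 days. Estimated tumour volume and body weight were followed over time. Tumours were dissected from 5 mice per group and weighed. Data are mean±SD, n=5, Student t test.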

[6] = Toxicity in nude mouse xenografted with human MDA-MB-231 cells assessed as decrease in body weight at 30 mg/kg, ig administered every 2 days for 19 days measured during compound dosing; type: organism-based; details: in vivo, po; summary of the method: as §1
[7] = target: PI3-kinase subunit gamma/Phosphoinositide 3-kinase regulatory subunit 5 (Homo sapiens, UniProt P48736); experiment: Inhibition of PI3K p110gamma/p101 (unknown origin) using PIP2/ATP as substrate after 1 hr by kinase glo luminescent assay; type: protein-complex assay
Chain of PI3-kinase subunit gamma/Phosphoinositide 3-kinase regulatory subunit 5 (P48736 whole entry): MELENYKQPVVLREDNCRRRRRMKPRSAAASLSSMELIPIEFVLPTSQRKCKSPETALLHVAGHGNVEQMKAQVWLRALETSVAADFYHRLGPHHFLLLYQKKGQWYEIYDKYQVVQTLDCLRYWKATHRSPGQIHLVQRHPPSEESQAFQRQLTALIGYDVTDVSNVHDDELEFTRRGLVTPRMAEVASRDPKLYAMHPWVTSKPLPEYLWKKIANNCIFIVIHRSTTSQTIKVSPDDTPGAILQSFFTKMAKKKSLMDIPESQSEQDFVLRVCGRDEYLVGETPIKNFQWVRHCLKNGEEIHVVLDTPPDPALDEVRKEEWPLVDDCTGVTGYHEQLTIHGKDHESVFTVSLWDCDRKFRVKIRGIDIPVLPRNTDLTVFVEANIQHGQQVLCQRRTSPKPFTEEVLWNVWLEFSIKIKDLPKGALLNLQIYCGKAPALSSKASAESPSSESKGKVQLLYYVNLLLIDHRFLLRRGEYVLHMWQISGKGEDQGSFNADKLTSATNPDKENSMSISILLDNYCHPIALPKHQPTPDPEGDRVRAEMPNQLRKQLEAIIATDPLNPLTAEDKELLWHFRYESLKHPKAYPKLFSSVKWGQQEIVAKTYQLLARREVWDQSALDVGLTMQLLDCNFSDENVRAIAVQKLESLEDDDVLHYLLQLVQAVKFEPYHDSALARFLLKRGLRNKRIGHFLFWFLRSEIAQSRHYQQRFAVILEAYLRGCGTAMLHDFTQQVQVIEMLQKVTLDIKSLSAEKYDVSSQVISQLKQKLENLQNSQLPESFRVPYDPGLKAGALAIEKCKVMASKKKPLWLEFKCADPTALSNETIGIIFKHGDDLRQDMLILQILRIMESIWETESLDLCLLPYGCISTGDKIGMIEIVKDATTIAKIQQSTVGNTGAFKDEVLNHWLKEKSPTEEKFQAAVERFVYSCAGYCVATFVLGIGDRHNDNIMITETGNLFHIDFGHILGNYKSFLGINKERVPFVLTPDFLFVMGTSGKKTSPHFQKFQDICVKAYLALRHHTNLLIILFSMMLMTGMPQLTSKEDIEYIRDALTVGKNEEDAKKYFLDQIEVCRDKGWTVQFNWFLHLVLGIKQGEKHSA
Chain of PI3-kinase subunit gamma/Phosphoinositide 3-kinase regulatory subunit 5 (Q8WYR1 whole entry, further chain): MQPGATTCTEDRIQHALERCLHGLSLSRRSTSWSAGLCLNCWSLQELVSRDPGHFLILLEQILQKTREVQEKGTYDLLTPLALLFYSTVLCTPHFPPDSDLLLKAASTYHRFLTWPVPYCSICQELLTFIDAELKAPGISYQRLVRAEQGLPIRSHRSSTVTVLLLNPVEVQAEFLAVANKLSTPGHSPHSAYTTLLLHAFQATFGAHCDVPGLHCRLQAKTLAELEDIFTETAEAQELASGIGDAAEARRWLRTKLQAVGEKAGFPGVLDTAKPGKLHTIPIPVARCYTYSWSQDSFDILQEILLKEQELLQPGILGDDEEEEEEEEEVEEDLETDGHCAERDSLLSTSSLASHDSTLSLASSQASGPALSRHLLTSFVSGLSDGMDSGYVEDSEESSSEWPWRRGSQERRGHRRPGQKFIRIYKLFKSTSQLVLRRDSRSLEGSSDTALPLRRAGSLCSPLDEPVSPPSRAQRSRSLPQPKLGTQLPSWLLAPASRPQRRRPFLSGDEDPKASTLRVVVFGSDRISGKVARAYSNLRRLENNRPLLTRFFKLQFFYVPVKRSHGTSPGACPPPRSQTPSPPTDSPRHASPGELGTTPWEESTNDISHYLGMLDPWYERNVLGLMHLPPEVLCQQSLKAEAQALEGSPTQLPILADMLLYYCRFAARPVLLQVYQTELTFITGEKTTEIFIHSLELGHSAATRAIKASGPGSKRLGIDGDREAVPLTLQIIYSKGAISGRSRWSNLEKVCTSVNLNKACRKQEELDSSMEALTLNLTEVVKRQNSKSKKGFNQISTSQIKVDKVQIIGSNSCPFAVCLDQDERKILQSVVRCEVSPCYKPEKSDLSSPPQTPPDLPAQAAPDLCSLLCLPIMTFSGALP

MDA-MB-231 [8] = experiment: Antitumor activity against human MDA-MB-231 cells xenografted in nude mouse assessed as tumor weight at 30 mg/kg, ig administered every 2 days for 19 days measured post last dose (reference value: 0.74 +/- 0.10 g); type: functional; summary of the method: as §1
SK-BR-3 = experiment: Antiproliferative activity against human SK-BR-3 cells after 72 hrs by CCK8 assay; type: functional, cell-based; details: SK-BR-3, 72 h
PC-3 = experiment: Antiproliferative activity against human PC3 cells after 72 hrs by CCK8 assay; type: functional, cell-based; details: PC-3, 72 h
Homo sapiens [9] = organism: Homo sapiens; experiment: Selectivity ratio of IC50 for PI3K p110beta/p85 (unknown origin) to IC50 for PI3K p110alpha/p85 (unknown origin)
MDA-MB-231 [10] = experiment: Antiproliferative activity against human MDA-MB-231 cells by WST8 assay; type: functional, cell-based
HL-60 = experiment: Antiproliferative activity against human HL60 cells after 72 hrs by CCK8 assay; type: functional, cell-based; details: HL-60, 72 h

## Nc1cc(C(F)(F)F)c(-c2cc(N3CCOCC3)nc(N3CCOCC3)n2)cn1 [BUPARLISIB]
PANC-1
  IC50: 1.83 µM
DU-145; Homo sapiens, DU-145, 72 h
  IC50: 910 nM
Huh-7
  IC50: 1510 nM
SGC-7901
  IC50: 1240 nM
[1]
  IC50: 62 nM
BGC-823
  IC50: 1430 nM
Bel-7402
  IC50: 1920 nM
MOLT-4
  IC50: 800 nM
HeLa
  IC50: 1170 nM
A-431
  IC50: 1.03 µM
[2]
  IC50: 28 nM
A549
  IC50: 1.51 µM
MCF7
  IC50: 1500 nM
U-937
  IC50: 580 nM
NCI-N87
  IC50: 660 nM
[3]
  IC50: 259 nM
HT-1080
  IC50: 2.08 µM
Homo sapiens [4]
  inhibition: Active
K562
  IC50: 1100 nM

## Nc1cc(C(F)(F)F)c(-c2cc(N3CCOCC3)nc(N3C[C@@H]4OCCO[C@H]4C3)n2)cn1 (racemic)
PANC-1
  IC50: 3.26 µM
DU-145; du-145
  IC50: 1930 nM
Huh-7
  IC50: 4260 nM
MDA-MB-231 [5]
  Activity: 402 mm3
SGC-7901
  IC50: 3140 nM
[1]
  IC50: 61 nM
BGC-823
  IC50: 3090 nM
[6]
  Activity: Non-Toxic
[7]
  IC50: 158 nM
Bel-7402
  IC50: 3370 nM
MOLT-4
  IC50: 1000 nM
HeLa
  IC50: 2660 nM
A-431
  IC50: 3.68 µM
[2]
  IC50: 31 nM
A549
  IC50: 3.39 µM
MCF7
  IC50: 2420 nM
MDA-MB-231 [8]
  Activity: 0.32 g
U-937
  IC50: 770 nM
NCI-N87
  IC50: 1360 nM
[3]
  IC50: 175 nM
HT-1080
  IC50: 4.73 µM
K562
  IC50: 4260 nM

## CS(=O)(=O)N1CCN(C(=O)c2ccc(Nc3nc(-c4cnc(N)cc4C(F)(F)F)cc(N4CCOCC4)n3)cc2)CC1
PANC-1
  IC50: 3.47 µM
SK-BR-3
  IC50: 4.79 µM
PC-3
  IC50: 19.5 µM
[1]
  IC50: 13 nM
[7]
  IC50: 80 nM
MOLT-4
  IC50: 1960 nM
HeLa
  IC50: > 100000 nM
A-431
  IC50: 10.5 µM
[2]
  IC50: 18 nM
A549
  IC50: 9.13 µM
MCF7
  IC50: 12800 nM
U-937
  IC50: 4740 nM
NCI-N87
  IC50: 4220 nM
Homo sapiens [9]
  Ratio IC50: 112
[3]
  IC50: 2010 nM
Homo sapiens [4]
  inhibition: Active
MDA-MB-231 [10]
  IC50: 4.34 µM
HL-60
  IC50: 2490 nM
